What was measured:
Type in all cases: functional
HOP-92 = assay: Cytotoxicity against human HOP92 cells assessed as growth inhibition at 10 uM after 48 hrs by sulphorhodamine B assay; settings: HOP-92, 48 h, read-out: GI
Procedure, shortened: (§1)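 NCI-60 one-dose screen per the NCI Drug Evaluation Branch protocol. Cells given a single 10 µM concentration with 48 h continuous exposure. Growth estimated by sulphorhodamine B protein assay. Result expressed as percentage growth inhibition relative to untreated growth.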

NCI-H23 = assay: Cytotoxicity against human NCI-H23 cells assessed as growth inhibition at 10 uM after 48 hrs by sulphorhodamine B assay; settings: NCI-H23, 48 h, read-out: GI; procedure, shortened: as §1
[1] = Cytotoxicity against human EKVX cells assessed as growth inhibition at 10 uM after 48 hrs by sulphorhodamine B assay; settings: read-out: GI; procedure, shortened: as §1
A549 = assay: Cytotoxicity against human A549 cells assessed as growth inhibition at 10 uM after 48 hrs by sulphorhodamine B assay; settings: A549, 48 h, read-out: GI; procedure, shortened: as §1
NCI/ADR-RES = assay: Cytotoxicity against human NCI/ADR-RES cells assessed as growth inhibition at 10 uM after 48 hrs by sulphorhodamine B assay; settings: read-out: GI; procedure, shortened: as §1
SNB-75 = assay: Cytotoxicity against human SNB75 cells assessed as growth inhibition at 10 uM after 48 hrs by sulphorhodamine B assay; settings: SNB-75, 48 h, read-out: GI; procedure, shortened: as §1
U-251 = assay: Cytotoxicity against human U251 cells assessed as growth inhibition at 10 uM after 48 hrs by sulphorhodamine B assay; settings: U-251, 48 h, read-out: GI; procedure, shortened: as §1
SNB-19 = assay: Cytotoxicity against human SNB19 cells assessed as growth inhibition at 10 uM after 48 hrs by sulphorhodamine B assay; settings: SNB-19, 48 h, read-out: GI; procedure, shortened: as §1
SF-295 = assay: Cytotoxicity against human SF295 cells assessed as growth inhibition at 10 uM after 48 hrs by sulphorhodamine B assay; settings: SF-295, 48 h, read-out: GI; procedure, shortened: as §1
DU-145 = assay: Cytotoxicity against human DU145 cells assessed as growth inhibition at 10 uM after 48 hrs by sulphorhodamine B assay; settings: DU-145, 48 h, read-out: GI; procedure, shortened: as §1
SF-268 = assay: Cytotoxicity against human SF268 cells assessed as growth inhibition at 10 uM after 48 hrs by sulphorhodamine B assay; settings: SF-268, 48 h, read-out: GI; procedure, shortened: as §1
PC-3 = assay: Cytotoxicity against human PC3 cells assessed as growth inhibition at 10 uM after 48 hrs by sulphorhodamine B assay; settings: PC-3, 48 h, read-out: GI; procedure, shortened: as §1
UACC-62 = assay: Cytotoxicity against human UACC62 cells assessed as growth inhibition at 10 uM after 48 hrs by sulphorhodamine B assay; settings: UACC-62, 48 h, read-out: GI; procedure, shortened: as §1
SK-MEL-2 = assay: Cytotoxicity against human SK-MEL-2 cells assessed as growth inhibition at 10 uM after 48 hrs by sulphorhodamine B assay; settings: SK-MEL-2, 48 h, read-out: GI; procedure, shortened: as §1
SK-MEL-5 = assay: Cytotoxicity against human SK-MEL-5 cells assessed as growth inhibition at 10 uM after 48 hrs by sulphorhodamine B assay; settings: SK-MEL-5, 48 h, read-out: GI; procedure, shortened: as §1
M14 = assay: Cytotoxicity against human M14 cells assessed as growth inhibition at 10 uM after 48 hrs by sulphorhodamine B assay; settings: M14, 48 h, read-out: GI; procedure, shortened: as §1
LOX IMVI = assay: Cytotoxicity against human LOXIMVI cells assessed as growth inhibition at 10 uM after 48 hrs by sulphorhodamine B assay; settings: read-out: GI; procedure, shortened: as §1
UO-31 = assay: Cytotoxicity against human UO31 cells assessed as growth inhibition at 10 uM after 48 hrs by sulphorhodamine B assay; settings: UO-31, 48 h, read-out: GI; procedure, shortened: as §1
CAKI-1 = assay: Cytotoxicity against human Caki1 cells assessed as growth inhibition at 10 uM after 48 hrs by sulphorhodamine B assay; settings: CAKI-1, 48 h, read-out: GI; procedure, shortened: as §1
RXF 393 = assay: Cytotoxicity against human RXF393 cells assessed as growth inhibition at 10 uM after 48 hrs by sulphorhodamine B assay; settings: RXF 393, 48 h, read-out: GI; procedure, shortened: as §1
ACHN = assay: Cytotoxicity against human ACHN cells assessed as growth inhibition at 10 uM after 48 hrs by sulphorhodamine B assay; settings: read-out: GI; procedure, shortened: as §1
SR = assay: Cytotoxicity against human SR cells assessed as growth inhibition at 10 uM after 48 hrs by sulphorhodamine B assay; settings: read-out: GI; procedure, shortened: as §1
A498 = assay: Cytotoxicity against human A498 cells assessed as growth inhibition at 10 uM after 48 hrs by sulphorhodamine B assay; settings: A498, 48 h, read-out: GI; procedure, shortened: as §1
RPMI-8226 = assay: Cytotoxicity against human RPMI8226 cells assessed as growth inhibition at 10 uM after 48 hrs by sulphorhodamine B assay; settings: RPMI-8226, 48 h, read-out: GI; procedure, shortened: as §1
MOLT-4 = assay: Cytotoxicity against human MOLT4 cells assessed as growth inhibition at 10 uM after 48 hrs by sulphorhodamine B assay; settings: MOLT-4, 48 h, read-out: GI; procedure, shortened: as §1
K562 = assay: Cytotoxicity against human K562 cells assessed as growth inhibition at 10 uM after 48 hrs by sulphorhodamine B assay; settings: K562, 48 h, read-out: GI; procedure, shortened: as §1
HL-60(TB) = assay: Cytotoxicity against human HL-60(TB) cells assessed as growth inhibition at 10 uM after 48 hrs by sulphorhodamine B assay; settings: HL-60, 48 h, read-out: GI
Procedure, shortened: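 NCI-60 one-dose primary screen run to the Drug Evaluation Branch protocol. Cells are exposed to a single 10 µM concentration for 48 h continuously, and growth is read by SRB protein assay. Data are reported as percent growth of treated cells, expressed as % growth inhibition.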

SK-OV-3 = assay: Cytotoxicity against human SKOV3 cells assessed as growth inhibition at 10 uM after 48 hrs by sulphorhodamine B assay; settings: SK-OV-3, 48 h, read-out: GI; procedure, shortened: as §1
CCRF-CEM = assay: Cytotoxicity against human CCRF-CEM cells assessed as growth inhibition at 10 uM after 48 hrs by sulphorhodamine B assay; settings: read-out: GI; procedure, shortened: as §1
OVCAR-5 = assay: Cytotoxicity against human OVCAR5 cells assessed as growth inhibition at 10 uM after 48 hrs by sulphorhodamine B assay; settings: OVCAR-5, 48 h, read-out: GI; procedure, shortened: as §1
OVCAR-4 = assay: Cytotoxicity against human OVCAR4 cells assessed as growth inhibition at 10 uM after 48 hrs by sulphorhodamine B assay; settings: OVCAR-4, 48 h, read-out: GI; procedure, shortened: as §1
IGROV-1 = assay: Cytotoxicity against human IGROV1 cells assessed as growth inhibition at 10 uM after 48 hrs by sulphorhodamine B assay; settings: IGROV-1, 48 h, read-out: GI; procedure, shortened: as §1
T47D = assay: Cytotoxicity against human T47D cells assessed as growth inhibition at 10 uM after 48 hrs by sulphorhodamine B assay; settings: read-out: GI; procedure, shortened: as §1
Hs-578T = assay: Cytotoxicity against human Hs578T cells assessed as growth inhibition at 10 uM after 48 hrs by sulphorhodamine B assay; settings: read-out: GI; procedure, shortened: as §1
NCI-H522 = assay: Cytotoxicity against human NCI-H522 cells assessed as growth inhibition at 10 uM after 48 hrs by sulphorhodamine B assay; settings: NCI-H522, 48 h, read-out: GI; procedure, shortened: as §1
HT-29 = assay: Cytotoxicity against human HT-29 cells assessed as growth inhibition at 10 uM after 48 hrs by sulphorhodamine B assay; settings: HT-29, 48 h, read-out: GI; procedure, shortened: as §1
MCF7 = assay: Cytotoxicity against human MCF7 cells assessed as growth inhibition at 10 uM after 48 hrs by sulphorhodamine B assay; settings: MCF7, 48 h, read-out: GI; procedure, shortened: as §1
MDA-MB-435 = assay: Cytotoxicity against human MDA-MB-435 cells assessed as growth inhibition at 10 uM after 48 hrs by sulphorhodamine B assay; settings: MDA-MB-435, 48 h, read-out: GI; procedure, shortened: as §1
HCT-15 = assay: Cytotoxicity against human HCT15 cells assessed as growth inhibition at 10 uM after 48 hrs by sulphorhodamine B assay; settings: HCT-15, 48 h, read-out: GI; procedure, shortened: as §1
MDA-MB-468 = assay: Cytotoxicity against human MDA-MB-468 cells assessed as growth inhibition at 10 uM after 48 hrs by sulphorhodamine B assay; settings: MDA-MB-468, 48 h, read-out: GI; procedure, shortened: as §1
HCT-116 = assay: Cytotoxicity against human HCT116 cells assessed as growth inhibition at 10 uM after 48 hrs by sulphorhodamine B assay; settings: HCT-116, 48 h, read-out: GI; procedure, shortened: as §1

Compound: CC1CCCc2c1nc1[nH]c(=O)nc(N)c1c2-c1ccc(Cl)cc1 (stereo unspecified)
- inhibition of growth at 10 µM (HOP-92): 27.7%
- inhibition of growth at 10 µM (NCI-H23): 10%
- inhibition of growth at 10 µM [1]: < 10%
- inhibition of growth at 10 µM (A549): 11.5%
- inhibition of growth at 10 µM (NCI/ADR-RES): < 10%
- inhibition of growth at 10 µM (SNB-75): 11%
- inhibition of growth at 10 µM (U-251): 10.2%
- inhibition of growth at 10 µM (SNB-19): 16.6%
- inhibition of growth at 10 µM (SF-295): < 10%
- inhibition of growth at 10 µM (DU-145): 14%
- inhibition of growth at 10 µM (SF-268): < 10%
- inhibition of growth at 10 µM (PC-3): 12.7%
- inhibition of growth at 10 µM (UACC-62): 25.4%
- inhibition of growth at 10 µM (SK-MEL-2): < 10%
- inhibition of growth at 10 µM (SK-MEL-5): < 10%
- inhibition of growth at 10 µM (M14): < 10%
- inhibition of growth at 10 µM (LOX IMVI): < 10%
- inhibition of growth at 10 µM (UO-31): 10%
- inhibition of growth at 10 µM (CAKI-1): < 10%
- inhibition of growth at 10 µM (RXF 393): < 10%
- inhibition of growth at 10 µM (ACHN): < 10%
- inhibition of growth at 10 µM (SR): < 10%
- inhibition of growth at 10 µM (A498): < 10%
- inhibition of growth at 10 µM (RPMI-8226): 23%
- inhibition of growth at 10 µM (MOLT-4): < 10%
- inhibition of growth at 10 µM (K562): 36.4%
- inhibition of growth at 10 µM (HL-60(TB)): 24.6%
- inhibition of growth at 10 µM (SK-OV-3): < 10%
- inhibition of growth at 10 µM (CCRF-CEM): < 10%
- inhibition of growth at 10 µM (OVCAR-5): < 10%
- inhibition of growth at 10 µM (OVCAR-4): 13.6%
- inhibition of growth at 10 µM (IGROV-1): < 10%
- inhibition of growth at 10 µM (T47D): 29.5%
- inhibition of growth at 10 µM (Hs-578T): 19.4%
- inhibition of growth at 10 µM (NCI-H522): 12.9%
- inhibition of growth at 10 µM (HT-29): < 10%
- inhibition of growth at 10 µM (MCF7): < 10%
- inhibition of growth at 10 µM (MDA-MB-435): < 10%
- inhibition of growth at 10 µM (HCT-15): 10%
- inhibition of growth at 10 µM (MDA-MB-468): 10%
- inhibition of growth at 10 µM (HCT-116): 14%

Source: ChEMBL document CHEMBL2375313, “Synthesis, in vitro antitumor evaluation and DNA-binding study of novel tetrahydroquinolines and some derived tricyclic and tetracyclic ring systems” (Eur J Med Chem, 2013)
